Assay [1] deals with Rattus norvegicus. Nature of the assay: Effective dose required to inhibit the Locomotor activity in rat after po administration. Type of assay: functional. An outline of the steps: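 Inhibition of spontaneous locomotor activity in rats after oral dosing. ED50 is generated from four to six doses, with 5-12 animals per dose.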
The target in the next assay is D(2) dopamine receptor (Rattus norvegicus, UniProt P61169). Nature of the assay: Binding affinity towards dopamine receptor D2 in rat striatal membrane using [3H]spiperone. It counts as cell membranes, Striatum.
Chain of D(2) dopamine receptor (P61169 whole entry): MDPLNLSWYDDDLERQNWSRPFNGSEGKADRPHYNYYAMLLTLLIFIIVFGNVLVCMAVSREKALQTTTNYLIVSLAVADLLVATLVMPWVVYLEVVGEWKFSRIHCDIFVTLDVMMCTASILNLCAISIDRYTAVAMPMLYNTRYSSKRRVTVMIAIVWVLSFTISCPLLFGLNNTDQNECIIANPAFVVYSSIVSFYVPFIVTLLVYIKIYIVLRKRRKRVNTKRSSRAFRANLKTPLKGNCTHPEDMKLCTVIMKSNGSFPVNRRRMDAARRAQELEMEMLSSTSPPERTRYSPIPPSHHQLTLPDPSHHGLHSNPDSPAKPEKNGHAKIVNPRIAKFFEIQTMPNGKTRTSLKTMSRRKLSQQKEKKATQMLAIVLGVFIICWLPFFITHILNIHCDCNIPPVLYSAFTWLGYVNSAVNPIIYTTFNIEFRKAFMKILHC
For the next assay, the target named is D(1A) dopamine receptor (Rattus norvegicus, UniProt P18901). Nature of the assay: In vitro binding affinity towards dopamine receptor D1 in rat striatal membrane using [3H]-SCH- 23390. Type of assay: cell membranes, Striatum. An outline of the steps: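 Dopamine D1 binding in rat striatal membranes with the selective D1 antagonist [3H]SCH23390. IC50 comes from four or five compound concentrations, each run in triplicate, fitted by nonlinear regression.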
Chain of D(1A) dopamine receptor (P18901 whole entry): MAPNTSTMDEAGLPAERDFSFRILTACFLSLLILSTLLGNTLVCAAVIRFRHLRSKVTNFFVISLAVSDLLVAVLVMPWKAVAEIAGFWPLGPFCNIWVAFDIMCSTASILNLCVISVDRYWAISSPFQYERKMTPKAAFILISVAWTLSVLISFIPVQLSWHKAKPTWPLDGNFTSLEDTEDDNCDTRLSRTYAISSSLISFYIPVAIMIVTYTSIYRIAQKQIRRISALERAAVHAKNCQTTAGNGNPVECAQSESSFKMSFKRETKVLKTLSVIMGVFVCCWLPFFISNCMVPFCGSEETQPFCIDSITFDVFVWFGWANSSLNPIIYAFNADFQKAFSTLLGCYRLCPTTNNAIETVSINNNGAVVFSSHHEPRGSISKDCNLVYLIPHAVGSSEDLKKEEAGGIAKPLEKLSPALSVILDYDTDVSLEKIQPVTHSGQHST

The test system of the next assay is Mus musculus. Nature of the assay: Effective dose required to inhibit the Locomotor activity in mouse after ip administration. It counts as functional.
Assay [2] relates to Rattus norvegicus. Nature of the assay: Percentage inhibition of DA neural firing after administration the compound at a dose of 2.5 mg/Kg through ip route in rats. It counts as functional. To be noted: for inhibition in vivo at 2.5 mg/kg: Rattus norvegicus, ip.
The test system of assay [3] is Rattus norvegicus. Nature of the assay: Effective dose for the reversal of the increase in DOPA levels in the striatum of GBL-treated rats after ip administration. Type of assay: functional. An outline of the steps: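 Male Long-Evans rats got test compound ip 1 h before sacrifice, GBL 750 mg/kg ip 30 min before and NSD 1015 100 mg/kg ip 25 min before. Striatal DOPA was measured by HPLC with electrochemical detection, n = 4 or 5 rats. ED50 (95% CI) is the dose reversing the GBL-induced DOPA rise; percent reversal at a single test dose is given otherwise.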

The target of assay [4] is D(2) dopamine receptor (Rattus norvegicus) (UniProt P61169). Nature of the assay: Compound at 10E-5 M was tested in vitro for binding affinity towards dopamine receptor D2 in rat striatal membrane by using [3H]spiperone as radioligand. It counts as cell membranes. The note with it: Striatum.
Chain of D(2) dopamine receptor (Rattus norvegicus) (P61169 whole entry): as the sequence (P61169 whole entry) above
Assay [5] relates to Rattus norvegicus. Nature of the assay: Effective dose required to inhibit the Locomotor activity in Rat after po administration. Type of assay: functional.
Assay [6] relates to Rattus norvegicus. Nature of the assay: Compound was tested for inhibition of locomotor activity after sc administration in rat. Type of assay: functional. An outline of the steps:
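Spontaneous exploratory locomotor activity in rats after sc dosing. […] 5-12 animals were used per dose.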

Assay [7] deals with Rattus norvegicus. Nature of the assay: Dose to effect on Brain DOPA synthesis upon ip administration. Type of assay: functional. An outline of the steps: (§1)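 Rats were dosed with NSD 1015 at 100 mg/kg ip 25 min before sacrifice and received no GBL. Test compound was given ip 1 h before sacrifice. Striatal DOPA was measured by HPLC with electrochemical detection and expressed as percent of control, n = 4 rats. Significance was set at p < 0.05 vs control.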

For assay [8], the species on record is Rattus norvegicus. Nature of the assay: Compound was tested for effect on brain DOPA synthesis in the striatum of NSD 1015 rat. It counts as functional. An outline of the steps:
as §1

The subject of assay [9] is Rattus norvegicus. Nature of the assay: Values for the reversal of the increase in DOPA levels in the striatum of GBL-treated rats after ip administration of 10 mg/Kg. It counts as functional. An outline of the steps:
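Male Long-Evans rats were given the compound ip at 10 mg/kg 1 h before sacrifice. GBL (750 mg/kg ip) was given 30 min and NSD 1015 (100 mg/kg ip) 25 min before sacrifice. Striatal DOPA was measured by HPLC with electrochemical detection. The value is the percent reversal of the GBL-induced DOPA increase; n = 4 or 5 rats.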

In assay [10] the test system is Rattus norvegicus. Nature of the assay: Compound was tested for stimulation of locomotor activity after sc administration in rat. It counts as functional.
A short description of assay [11]: Compound was tested for inhibition of Sidman conditioned avoidance in squirrel monkeys upon peroral administration. Type of assay: functional. The note with it: Cercopithecidae, po. An outline of the steps: (§2)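 Sidman avoidance in squirrel monkeys with oral dosing. ED50 (95% CL) is derived from three doses, with four animals tested per dose.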
A short description of assay [12]: Minimal effective oral dose that induced EPS signs in at least one squirrel monkey upon peroral administration. It counts as functional, Cercopithecidae.
Assay [13] relates to Rattus norvegicus. Nature of the assay: Values for the reversal of the increase in DOPA levels in the striatum of GBL-treated rats after ip administration. Type of assay: functional. An outline of the steps:
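Male Long-Evans rats received test compound ip 1 h before sacrifice, GBL 750 mg/kg ip 30 min before, and NSD 1015 100 mg/kg ip 25 min before. Striatal DOPA was quantified by HPLC with electrochemical detection, n = 4 or 5 rats. ED50 (95% CI) is the dose reversing the GBL-induced DOPA rise.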

Assay [14] is described as follows: Compound was tested for inhibition of Sidman conditioned avoidance in squirrel monkeys upon peroral administration. Type of assay: functional. To be noted: po. An outline of the steps: as §2
Assay [15] is filed under the species Rattus norvegicus. Nature of the assay: The compound was tested for effect on brain DOPA synthesis in the striatum of NSD 1015 rat. It counts as functional. An outline of the steps: as §1
Assay [16] concerns Rattus norvegicus. Nature of the assay: Percentage inhibition of DA neural firing after administration the compound at a dose of 0.25 mg/kg through ip route in rats. The note with it: route intraperitoneal. Type of assay: functional.
The mark [17] stands for this setting: Mus musculus, ip, read-out: ED50.
Where [18] appears, read: Rattus norvegicus, po, read-out: ED50.
Setting [19] is: Rattus norvegicus, sc, read-out: ED50.

The values below come from ChEMBL document CHEMBL1125885, “Dopamine autoreceptor agonists as potential antipsychotics. 3.6-Propyl-4,5,5a,6,7,8-hexahydrothiazolo[4,5-f]quinolin-2-amine” (J Med Chem, 1991).

pIC50: −log10 of the molar value. Where only a bound is given, the exact number is not on record here.

For `CCCN1CCC=C(c2csc(N)n2)C1`, the ED50 in the assay with Rattus norvegicus [1] was determined as 3.1 mg/kg; with Mus musculus (setting [17]), 4.3 mg/kg; with Rattus norvegicus [3], 1.3 mg/kg. Further, the pIC50 on D(2) dopamine receptor is 6.24; on D(1A) dopamine receptor it was 5.00. The compound further yielded an inhibition in vivo at 2.5 mg/kg with Rattus norvegicus [2] of 100%.

`CCCN1CCCC2c3nc(N)sc3CCC21` (stereo in doubt; 28) [listing 1 of 2 here] had an inhibition in assay [4] of 16%.

`CCCN1CCC=C2c3nc(N)sc3CCCC21` (stereo not drawn): the ED50 is more than 30 mg/kg in the assay with Rattus norvegicus [5] (setting [18]) and more than 20 mg/kg in the assay with Mus musculus (setting [17]). This compound also showed an inhibition in assay [4] of 18%.

With `CCCN1CCC=C2c3nc(N)sc3CC[C@@H]21` (stereo in doubt; (-)-6), the ED50 with Rattus norvegicus [6] is 2.5 mg/kg; in the assay on Rattus norvegicus [5], more than 30 mg/kg; with Mus musculus, 20.4 mg/kg; in the assay on Rattus norvegicus [10], more than 30 mg/kg; in assay [11] it was more than 30 mg/kg. The Dose in the assay with Rattus norvegicus [7] amounted to 20 mg/kg. In addition, in the assay filed under Rattus norvegicus [8], the Control is on record as 153.2%. In the assay on Rattus norvegicus [9], the Reversal is 14%. This compound also displayed an Inhibition in the assay with Rattus norvegicus [2] of 22%.

`CCCN1CCC=C2c3nc(N)sc3CCC21` (racemic): the ED50 turned out to be 0.9 mg/kg in the assay on Rattus norvegicus [6] (setting [19]); 18.9 mg/kg in the assay with Rattus norvegicus [5] (setting [18]); 9.4 mg/kg in the assay with Mus musculus (setting [17]); 14.5 mg/kg in the assay with Rattus norvegicus [10] (setting [19]); 4 mg/kg with Rattus norvegicus [13]; 11.2 mg/kg in assay [14]. For the same compound, the “EPS MED” value in [12] was more than 10 mg/kg. The compound also showed a Dose in the assay with Rattus norvegicus [7] of 5 mg/kg. The compound further showed a pIC50 on D(1A) dopamine receptor of less than 5.00. Besides, the Control in the assay filed under Rattus norvegicus [8] is on record as 63%. This compound also had an inhibition in vivo at 2.5 mg/kg in the assay on Rattus norvegicus [2] of 100%.

On to `CCCN1CC=C2c3nc(N)sc3CCC2C1` (stereo not drawn), for which the pIC50 on D(1A) dopamine receptor is less than 5.00. Further, in the assay on Mus musculus (setting [17]), the ED50 was more than 30 mg/kg.

`CCCN1CCCC2c3nc(N)sc3CCC21` (stereo in doubt; 28) [listing 2 of 2 here] gave an ED50 with Mus musculus of more than 30 mg/kg.

Regarding `Nc1nc2c(s1)CCC1NCCCC21` (stereo in doubt; 27), the inhibition in assay [4] was 10%.

As to `CCCN1CCCC2c3nc(N)sc3CCC21` (stereo in doubt; 29), the pIC50 was 5.91 on D(2) dopamine receptor and less than 5.00 at D(1A) dopamine receptor. In the assay on Mus musculus, this compound gave an ED50 of 7 mg/kg. In addition, the Reversal in the assay with Rattus norvegicus [9] is 100%. The compound also came in with an inhibition in vivo at 2.5 mg/kg in the assay on Rattus norvegicus [2] of 94%.

On D(1A) dopamine receptor, `CCCN1CCC2=C(CCc3sc(N)nc32)C1` had a pIC50 of 5.00. Also, the ED50 in the assay with Mus musculus (setting [17]) worked out at 18.8 mg/kg.

Take `CSc1ccc2c(c1)N(CCC1CCCCN1C)c1ccccc1S2` (stereo not drawn) [THIORIDAZINE]: in assay [12], the “EPS MED” value was less than 2.5 mg/kg. This compound also gave an ED50 in [14] of 3.9 mg/kg.

As to `CCCN1CCCC2c3nc(N)sc3CCCC21` (stereo not drawn), the ED50 with Mus musculus (setting [17]) is more than 30 mg/kg. In [4], this compound gave an inhibition of 10%.

On D(1A) dopamine receptor, `CCCN1CCC2=C(C1)c1nc(N)sc1CC2` gave a pIC50 of less than 5.00.

`CCCN1CCC=C2c3nc(N)sc3CC[C@@H]21` (stereo in doubt; (+)-6): the ED50 with Rattus norvegicus [6] came to 0.3 mg/kg; in the assay on Rattus norvegicus [5], 7 mg/kg; with Mus musculus, 3.7 mg/kg; with Rattus norvegicus [10], 6.8 mg/kg; with Rattus norvegicus [13], 1.3 mg/kg; in assay [14] it was 8.3 mg/kg. Besides, the “EPS MED” value in assay [12] was more than 30 mg/kg. The Dose with Rattus norvegicus [7] was determined as 2.5 mg/kg. At D(1A) dopamine receptor, this compound had a pIC50 of less than 5.00. This compound also yielded an Inhibition in the assay with Rattus norvegicus [2] of 91%. Besides, the Control in the assay listed under Rattus norvegicus [15] amounted to 52.4%.

As to `Nc1nc2c(s1)CCC1NCCCC21` (stereo in doubt; 26) [listing 1 of 2 here], the inhibition in assay [4] is 14%.

With `Nc1nc2c(s1)CCC1NCCCC21` (stereo in doubt; 26) [listing 2 of 2 here], in the assay with Mus musculus (setting [17]), the ED50 is more than 30 mg/kg.

With `CCCN1CCCC(c2cccc(O)c2)C1` (single isomer, unassigned; (+)), the ED50 in the assay on Rattus norvegicus [6] (setting [19]) worked out at 3 mg/kg; in the assay with Rattus norvegicus [10] (setting [19]), 5.8 mg/kg. In the assay with Rattus norvegicus [9], the Reversal is given as 58%. The inhibition in vivo at 2.5 mg/kg in the assay with Rattus norvegicus [2] turned out to be 100%.

Regarding `CN1CCc2cccc3c2[C@H]1Cc1ccc(O)c(O)c1-3` [APOMORPHINE], the ED50 with Rattus norvegicus [6] (setting [19]) is 0.03 mg/kg; in the assay on Rattus norvegicus [1], more than 30 mg/kg; in the assay on Mus musculus (setting [17]) it was 6.9 mg/kg; with Rattus norvegicus [10] (setting [19]), 0.07 mg/kg. Besides, testing at 0.25 mg/kg with Rattus norvegicus [16] gave an inhibition in vivo of 100%.

Usually ED50 stands for the dose at which the effect has come halfway, by size or by number of responders. For orientation: pIC50 means −log10 of the IC50, conventionally taken in molar units. In general, inhibition in vivo refers to the relative decrease from the control value, in per cent. As usually defined, the inhibition is the change of the read-out against control, counted positive when it falls. The Inhibition is the percentage by which the read-out fell short of the control.
